Test results reported in ChEMBL document CHEMBL5247578, “Effective synthesis of benzimidazoles-imidazo[1,2-a]pyrazine conjugates: A comparative study of mono-and bis-benzimidazoles for antitumor activity” (Eur J Med Chem, 2019).

How the values were obtained:
Assay type in all cases: functional
COLO 205 = experiment: Antiproliferative activity against human COLO 205 cells assessed as cell growth inhibition at 10 uM incubated for 48 hrs by sulforhodamine B assay relative to control
Outline: (§1)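 Single-dose NCI-60 prescreen at 10^-5 M. Cells in RPMI 1640 with 5% FBS and 2 mM L-glutamine, seeded 5,000–40,000 cells/well with 24 h preincubation, then drug exposure for 48 h at 37 °C under 5% CO2. Growth read by SRB staining of TCA-fixed cells at 515 nm against time-zero and untreated controls. Negative growth values denote cell kill.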

A549 = experiment: Antiproliferative activity against human A549 cells assessed as cell growth inhibition at 10 uM incubated for 48 hrs by sulforhodamine B assay relative to control; outline: as §1
DU-145 = experiment: Antiproliferative activity against human DU-145 cells assessed as cell growth inhibition at 10 uM incubated for 48 hrs by sulforhodamine B assay relative to control
Outline: (§2)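 NCI-60 one-dose prescreen at 10^-5 M. Cells grown in RPMI 1640 with 5% FBS and 2 mM glutamine, preincubated 24 h, then exposed 48 h at 37 °C. Adherent lines TCA-fixed, SRB-stained, A515 read. Growth percent relative to time-zero and control; negative values mean cell kill.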

MDA-MB-435 = experiment: Antiproliferative activity against human MDA-MB-435 cells assessed as cell growth inhibition at 10 uM incubated for 48 hrs by sulforhodamine B assay relative to control
Outline: (§3)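 NCI-60 single-dose screen at 10^-5 M. Cells grown in RPMI 1640 with 5% FBS and 2 mM L-glutamine, plated at 5,000–40,000 cells/well, and preincubated 24 h. Drug (DMSO stock) added and incubated 48 h at 37 °C, 5% CO2. Adherent cells fixed with cold TCA, stained with 0.4% SRB in 1% acetic acid, dye solubilized in 10 mM trizma base, A515 read. Percent growth taken against time-zero and untreated control.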

NCI-H23 = experiment: Antiproliferative activity against human NCI-H23 cells assessed as cell growth inhibition at 10 uM incubated for 48 hrs by sulforhodamine B assay relative to control; outline: as §3
HT-29 = experiment: Antiproliferative activity against human HT-29 cells assessed as cell growth inhibition at 10 uM incubated for 48 hrs by sulforhodamine B assay relative to control; outline: as §3
HOP-62 = experiment: Antiproliferative activity against human HOP-62 cells assessed as cell growth inhibition at 10 uM incubated for 48 hrs by sulforhodamine B assay relative to control; outline: as §2
OVCAR-4 = experiment: Antiproliferative activity against human OVCAR-4 cells assessed as cell growth inhibition at 10 uM incubated for 48 hrs by sulforhodamine B assay relative to control; outline: as §3
T47D = experiment: Antiproliferative activity against human T47D cells assessed as cell growth inhibition at 10 uM incubated for 48 hrs by sulforhodamine B assay relative to control; outline: as §3
CAKI-1 = experiment: Antiproliferative activity against human CAKI-1 cells assessed as cell growth inhibition at 10 uM incubated for 48 hrs by sulforhodamine B assay relative to control; outline: as §1
SF-295 = experiment: Antiproliferative activity against human SF-295 cells assessed as cell growth inhibition at 10 uM incubated for 48 hrs by sulforhodamine B assay relative to control; outline: as §3
OVCAR-3 = experiment: Antiproliferative activity against human OVCAR-3 cells assessed as cell growth inhibition at 10 uM incubated for 48 hrs by sulforhodamine B assay relative to control; outline: as §3
IGROV-1 = experiment: Antiproliferative activity against human IGROV-1 cells assessed as cell growth inhibition at 10 uM incubated for 48 hrs by sulforhodamine B assay relative to control; outline: as §3
SF-268 = experiment: Antiproliferative activity against human SF-268 cells assessed as cell growth inhibition at 10 uM incubated for 48 hrs by sulforhodamine B assay relative to control; outline: as §3
SF-539 = experiment: Antiproliferative activity against human SF-539 cells assessed as cell growth inhibition at 10 uM incubated for 48 hrs by sulforhodamine B assay relative to control; outline: as §3
MCF7 = experiment: Antiproliferative activity against human MCF7 cells assessed as cell growth inhibition at 10 uM incubated for 48 hrs by sulforhodamine B assay relative to control; outline: as §3
RPMI-8226 = experiment: Antiproliferative activity against human RPMI-8226 cells assessed as cell growth inhibition at 10 uM incubated for 48 hrs by sulforhodamine B assay relative to control; outline: as §3
PC-3 = experiment: Antiproliferative activity against human PC-3 cells assessed as cell growth inhibition at 10 uM incubated for 48 hrs by sulforhodamine B assay relative to control; outline: as §3
NCI-H460 = experiment: Antiproliferative activity against human NCI-H460 cells assessed as cell growth inhibition at 10 uM incubated for 48 hrs by sulforhodamine B assay relative to control; outline: as §3
SK-MEL-5 = experiment: Antiproliferative activity against human SK-MEL-5 cells assessed as cell growth inhibition at 10 uM incubated for 48 hrs by sulforhodamine B assay relative to control; outline: as §3
K562 = experiment: Antiproliferative activity against human K562 cells assessed as cell growth inhibition at 10 uM incubated for 48 hrs by sulforhodamine B assay relative to control; outline: as §3
SK-MEL-28 = experiment: Antiproliferative activity against human SK-MEL-28 cells assessed as cell growth inhibition at 10 uM incubated for 48 hrs by sulforhodamine B assay relative to control; outline: as §3
NCI-H322M = experiment: Antiproliferative activity against human NCI-H322M cells assessed as cell growth inhibition at 10 uM incubated for 48 hrs by sulforhodamine B assay relative to control; outline: as §3
BT-549 = experiment: Antiproliferative activity against human BT-549 cells assessed as cell growth inhibition at 10 uM incubated for 48 hrs by sulforhodamine B assay relative to control; outline: as §1
UACC-257 = experiment: Antiproliferative activity against human UACC-257 cells assessed as cell growth inhibition at 10 uM incubated for 48 hrs by sulforhodamine B assay relative to control; outline: as §3
TK-10 = experiment: Antiproliferative activity against human TK-10 cells assessed as cell growth inhibition at 10 uM incubated for 48 hrs by sulforhodamine B assay relative to control; outline: as §3
M14 = experiment: Antiproliferative activity against human M14 cells assessed as cell growth inhibition at 10 uM incubated for 48 hrs by sulforhodamine B assay relative to control; outline: as §3
SK-OV-3 = experiment: Antiproliferative activity against human SK-OV-3 cells assessed as cell growth inhibition at 10 uM incubated for 48 hrs by sulforhodamine B assay relative to control; outline: as §3
HCC 2998 = experiment: Antiproliferative activity against human HCC 2998 cells assessed as cell growth inhibition at 10 uM incubated for 48 hrs by sulforhodamine B assay relative to control; outline: as §2

| SMILES | inhibition at 10 µM (A549) | inhibition at 10 µM (DU-145) | inhibition at 10 µM (MDA-MB-435) | inhibition at 10 µM (NCI-H23) | inhibition at 10 µM (HT-29) | inhibition at 10 µM (OVCAR-4) | inhibition at 10 µM (T47D) | inhibition at 10 µM (SF-295) | inhibition at 10 µM (OVCAR-3) | inhibition at 10 µM (IGROV-1) | inhibition at 10 µM (SF-268) | inhibition at 10 µM (SF-539) | inhibition at 10 µM (MCF7) | inhibition at 10 µM (RPMI-8226) | inhibition at 10 µM (PC-3) | inhibition at 10 µM (NCI-H460) | inhibition at 10 µM (SK-MEL-5) | inhibition at 10 µM (K562) | inhibition at 10 µM (SK-MEL-28) | inhibition at 10 µM (NCI-H322M) | also measured |
| --- | --- | --- | --- | --- | --- | --- | --- | --- | --- | --- | --- | --- | --- | --- | --- | --- | --- | --- | --- | --- | --- |
| Cc1cccc(-c2cn3ccnc3c(-c3ccc4ncn(Cc5ccccc5)c4c3)n2)c1 | 14.9% | 14.2% | 0.94% | 9.09% | 42% | 19.3% | 86% | 14.3% | 13.9% | 9.51% | 7.22% | 7.28% | 22.2% | 37.5% | 24.8% | 10.1% | 10.1% | – | – | – | inhibition at 10 µM (COLO 205): 11.3%; inhibition at 10 µM (HOP-62): 9.68%; inhibition at 10 µM (CAKI-1): 24.8% |
| c1ccc(-c2cn3ccnc3c(-c3ccc4ncn(C5CCCCC5)c4c3)n2)cc1 | 33.3% | 29.3% | 28.7% | 45.3% | 48.3% | 34.5% | -11.1% | 39.8% | 41.8% | 11.9% | 21.7% | 27.8% | 38% | 85.7% | 92% | 37.8% | 36.5% | 70.6% | 18% | 5.25% | inhibition at 10 µM (COLO 205): 20.7%; inhibition at 10 µM (BT-549): 57.1%; inhibition at 10 µM (UACC-257): 5.22%; inhibition at 10 µM (TK-10): 2.26%; inhibition at 10 µM (M14): 38.2%; inhibition at 10 µM (SK-OV-3): 7.52% |
| Brc1ccc(-c2cn3ccnc3c(-c3ccc4ncn(C5CCCCC5)c4c3)n2)cc1 | 15.3% | 5.66% | 58.4% | 8.38% | 20.9% | 10.5% | 55% | 41.3% | 26.3% | 9.4% | 15.5% | 24.4% | 46.4% | 32% | 42.4% | 13.2% | 23.6% | 59% | 28.3% | 4.21% | inhibition at 10 µM (BT-549): 35.1%; inhibition at 10 µM (UACC-257): 7.3%; inhibition at 10 µM (M14): 26.9%; inhibition at 10 µM (SK-OV-3): 6.44% |
| CCc1ccc(-c2cn3ccnc3c(-c3ccc4ncn(Cc5ccccc5)c4c3)n2)cc1 | 45.4% | 19.1% | 50.9% | 23% | 68.8% | 35.1% | 94.8% | 51.2% | 31.2% | 25% | 30.5% | 21.2% | 58% | 55.4% | 50.4% | 42% | 47.9% | – | 19.1% | 0.89% | inhibition at 10 µM (COLO 205): 34.2%; inhibition at 10 µM (BT-549): 15.9%; inhibition at 10 µM (HOP-62): 17.9%; inhibition at 10 µM (TK-10): 15.5%; inhibition at 10 µM (HCC 2998): 25.2%; inhibition at 10 µM (CAKI-1): 47.9%; inhibition at 10 µM (M14): 36.4%; inhibition at 10 µM (SK-OV-3): 0.55% |
| c1ccc2c(-c3cn4ccnc4c(-c4ccc5ncn(C6CCCCC6)c5c4)n3)cccc2c1 | – | 5.1% | – | 4.32% | 4.11% | 19.7% | 41.3% | 6.34% | 2.38% | – | 7.84% | – | 13% | 22.9% | 36.5% | 3.61% | 4.06% | 30.9% | – | 4.74% | inhibition at 10 µM (HOP-62): 19.6%; inhibition at 10 µM (HCC 2998): 2.23%; inhibition at 10 µM (CAKI-1): 25.1% |
| Clc1ccc(-c2cn3ccnc3c(-c3ccc4ncn(C5CCCCC5)c4c3)n2)cc1 | 11.6% | – | 36.7% | 4.11% | 16.4% | 4.57% | 27.6% | 14.5% | 10.8% | 7.84% | 4.83% | 6.3% | 21.8% | 19% | 24.6% | 4.14% | 12.4% | 44.5% | 12.1% | – | inhibition at 10 µM (BT-549): 23.8%; inhibition at 10 µM (UACC-257): 5.44%; inhibition at 10 µM (M14): 10%; inhibition at 10 µM (SK-OV-3): 6.14% |
